High-throughput results deposited in PubChem by Broad Institute.
Env fusion inh: inhibitors of HIV Env-mediated cell fusion. HeLa-JRFL Env/CEM21 cell fusion, luciferase. 360,000 compounds, 1.1% hits. inhibition, % at 12.3 µM;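 active means mean replicate inhibition score of at least 50 and every replicate individually at or above 50; inconclusive means only one of the two criteria met; inactive means mean below 50 and not all replicates reaching 50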;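 further: 0% = plate neutral controls and 100% = maraviroc near 300 nM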
E-sel inducer: E-selectin induction on HUVECs; 260,000 compounds, 0.37% hits; activation, % at 7.58 µM; HUVEC E-selectin immunofluorescence imaging; normalized: neutral wells 0, TNF-alpha wells 100;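 active means mean E-selectin-positive cell signal at least 10% of the positive control, reached in at least 60% of replicates, without over 20% cell loss; inconclusive means no rule given, readout overlaps actives, possibly toxicity-flagged; inactive means the rest, including those meeting only one limit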
Target sequence (P16581 whole entry, looked up): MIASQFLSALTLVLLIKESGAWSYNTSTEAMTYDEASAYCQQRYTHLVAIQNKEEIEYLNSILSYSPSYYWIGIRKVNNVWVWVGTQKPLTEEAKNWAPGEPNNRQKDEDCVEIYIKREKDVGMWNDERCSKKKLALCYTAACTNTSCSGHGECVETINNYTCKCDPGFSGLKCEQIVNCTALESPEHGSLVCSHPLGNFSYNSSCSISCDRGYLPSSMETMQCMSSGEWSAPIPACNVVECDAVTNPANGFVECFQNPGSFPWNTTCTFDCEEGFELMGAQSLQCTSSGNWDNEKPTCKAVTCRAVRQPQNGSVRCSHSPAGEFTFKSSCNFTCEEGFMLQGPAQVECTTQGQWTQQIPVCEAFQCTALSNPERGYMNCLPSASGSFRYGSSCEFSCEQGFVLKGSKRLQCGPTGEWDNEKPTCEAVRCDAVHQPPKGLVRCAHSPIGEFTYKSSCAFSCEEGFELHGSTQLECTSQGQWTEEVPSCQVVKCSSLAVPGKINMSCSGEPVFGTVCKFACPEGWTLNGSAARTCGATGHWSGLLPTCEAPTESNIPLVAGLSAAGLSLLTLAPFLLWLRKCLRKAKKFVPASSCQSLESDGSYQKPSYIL
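Material: HUVEC primary endothelial cells; Amount: 3,000 cells per well; Dosing: single concentration; Medium: EGM-2 growth medium on 0.1% gelatin-coated wells; Read-out basis: percent E-selectin-positive cells; Signal: immunofluorescence imaging; Control set: TNF-alpha, DMSO.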
CFTR F508del cor: CFTR F508del correction in bronchial cells | 350,000 compounds, 0.36% hits | activity (quench increase), % at 7.58 µM | CFBE cells, YFP halide quenching; stimulated with forskolin plus potentiator P3; % fluorescence drop versus neutral controls;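 active means mean added fluorescence quench of at least 8% versus neutral control, with both replicates also reaching 8%; inconclusive means only one of the mean or replicate conditions met; inactive means mean below 8% and not both replicates reaching 8%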;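 further: cells transiently co-express mutant CFTR-F508del with the halide-sensitive YFP; corrector assay measuring rescue of mutant channel to the surface after 24 h compound exposure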
FGF22 binding: shifts melting point of recombinant human FGF22 | Q9HCT0 | recombinant FGF22 thermal shift, SYPRO orange fluorescence; percent of sucrose octasulfate shift, DMSO zero | activity (Tm shift, normalised), % at 9.99 µM | 340,000 compounds, 1.5% hits | AID 651658;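 active means mean Tm shift, scaled 0 neutral to 100 positive control, at about 1.3% or above, every replicate too, limit read from the data; inconclusive means no clear call, values can overlap the other calls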
S100A4 MyoIIA: blocks human S100A4 binding to myosin IIA peptide; S100A4/TAMRA-MyoIIA peptide fluorescence polarization; inhibition, % at 10.7 µM; 360,000 compounds, 0.14% hits;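 active means mean inhibition of at least 70% across replicates, with every replicate also reaching that level; inconclusive means mean inhibition reaches 70% but some replicates fall short; inactive means mean inhibition below 70%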
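Test system: S100A4 monomer protein. Medium: HEPES buffer with Ca2+, pH 7.2. Reagent: fluorescent myosin IIA peptide, 5 nM. Compound dosing: single-point compound testing. Timing: 5 min between mix addition and reading. Benchmarks: DMSO neutral and TFP positive wells.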
Starred values were filed as active, the others as inactive; ? = inconclusive; . = no result given; + = active, no number; ! = not active in a repeat; [ ] = dose if it differs, or a comment. Compounds with a hit are over-represented: about 2.7% of the library has one in this group of screens.

SMILES	Env fusion inh	E-sel inducer	CFTR F508del cor	FGF22 binding	S100A4 MyoIIA
COC(CN(C(=O)CCl)C(C(=O)NC1CCCCC1)c1ccccc1C)OC (configuration not stated)	59*	0	.	0	-2
CC=Cc1ccc2n(c1=O)C[C@H]1[C@H](CO)[C@@H](C(=O)OC)N(CCc3ccccc3)[C@@H]21 (mixture of isomers)	60*[16.7 µM]	0	.	0	2
CN1CC(COCc2ccccc2)Oc2ccccc2S1(=O)=O (configuration not stated)	-1	0	5	0	-5
COc1ccc2nc(-c3ccccc3)[nH]c2c1	-235	.	.	.	.
CCOC(=O)N1CCN(C(=O)COc2cccc3c2CCN(CC)C3=O)CC1	16	0	0	0	5
C[C@H]1CN([C@@H](C)CO)C(=O)Cc2cc(NC(=O)Nc3ccccc3)ccc2O[C@@H]1CN(C)S(=O)(=O)c1cccs1	12[16.7 µM]	0	0	0	-10
Cc1cc2cc(CNC(=O)Cc3ccc([N+](=O)[O-])cc3)ccc2n1C	-9	.	-2	44*	21
COc1ccc2c3c([nH]c2c1)[C@H](CO)N(C)CC31CN(C(=O)NC(C)C)C1	.	0	0	0	1
COc1ccc2cc(CN(CC3CCCO3)C(=S)NCc3ccco3)c(=O)[nH]c2c1 (configuration not stated)	15	.	-1	43*	0
CN(C)c1ccnc2c[cH-]cc12.[Fe].c1ccc(-[c-]2[c-](-c3ccccc3)[c-](-c3ccccc3)[c-](-c3ccccc3)[c-]2-c2ccccc2)cc1 (configuration not stated)	57*	0	-1	0	0
COC(=O)C[C@H]1CC[C@H](NS(=O)(=O)c2ccc(OC)cc2)[C@@H](CO)O1	8[16.7 µM]	0	3	1	2
Cc1ccc(C(=O)OCC(=O)c2c[nH]c3ccccc23)cc1	6	0	1	0	-2
COc1cc(C=c2c3ccccc3n3c2cc(-c2ccccc2)[n+]3C)cc(OC)c1OC	20	139*	-2	0	-72
CC(=O)N1CC(=O)N2[C@@H](CO)[C@@H](c3ccc(C#Cc4cccnc4)cc3)[C@@H]2C1	.	0	-2	.	33
CN1CCN(c2ccccc2/C=N/NC(=O)c2cccnc2)CC1	26	.	0	0	5
C[C@H](CO)N1C[C@H](C)[C@H](CN(C)C(=O)Nc2ccc(F)cc2)OCc2ccccc2-c2c(n(C)c3ccccc23)C1=O	90*![16.7 µM]	-2	-2	0	-4
CCCC#Cc1ccc([C@@H]2[C@H](CO)N3C(=O)CN(C(=O)c4ccncc4)C[C@@H]23)cc1	.	0	0	.	-9
CC(C)NC(=O)N(C)C[C@@H]1Oc2ccc(NC(=O)Cn3cnnn3)cc2C(=O)N([C@H](C)CO)C[C@@H]1C	15[16.7 µM]	9	-2	.	.
COc1ccc2c(c1)CCC/C2=N/OC(=O)c1ccccc1OC	2	.	-2	44*	2
Cc1ccc(N(C)S(=O)(=O)c2cccc(C(=O)Nc3ccc(N4CCOCC4)cc3)c2)cc1	.	.	1	0	7
O=C(c1ccccc1F)N1CC[C@@H]2[C@H](CO)Nc3ccc(Br)cc3[C@@H]21	.	0	12*	0	-5
CCOC(=O)N1CCC(n2c(SCC(=O)N3CCC(C)CC3)nc3ccccc3c2=O)CC1	54*	.	.	.	.
CC(C)NC(=O)N(C)C[C@@H]1Oc2c(NC(=O)c3ccncc3)cccc2C(=O)N([C@@H](C)CO)C[C@@H]1C	.	0	-2	0	5
COc1ccc([C@@H]2[C@@H]3C(=O)N(C(C)(C)C)C(=O)[C@@H]3[C@]3(C)C(=O)N(c4ccc(C(F)(F)F)cc4)C(=O)N23)cc1	66*	0	3	0	-6
Cc1cccc(C(=O)OC(C)CN2C(C)CCCC2C)c1 (configuration not stated)	-6	.	1	0	-1
SMILES	Env fusion inh	E-sel inducer	CFTR F508del cor	FGF22 binding	S100A4 MyoIIA
C[C@H]1CCCCO[C@@H](CN(C)C(=O)C2CCCCC2)[C@@H](C)CN([C@@H](C)CO)C(=O)c2cc(NC(=O)Nc3ccccc3)ccc2O1	64*[16.7 µM]	0	0	-1	1
CCCCC(CCCCl)C(=O)Nc1ccccc1 (configuration not stated)	8	.	1	43*	-1
COc1ccc(C(C(N)=O)c2ncc(C(F)(F)F)cc2Cl)cc1OC (configuration not stated)	-8	.	-6	43*	-1
COC(=O)c1sc2cc([N+](=O)[O-])cc(SCC(C)C)c2c1N	5	.	.	44*	4
CC(C)NC(=O)NCC[C@H]1CC[C@@H](NC(=O)CCN2CCCCC2)[C@@H](CO)O1	.	0	2	0	8
C/C(=N\NC(=O)c1cc2ccccc2cc1O)c1ccccn1	59*	.	0	0	-6
CC(=O)NC(=S)Nc1ccc(-c2nc3ccc(C)cc3s2)cc1	.	.	0	0	-1
CCC(=O)N1[C@H](CO)[C@H](c2ccc(C3=CCCCC3)cc2)[C@H]1CNC1CCCC1	.	0	6	.	-4
CCCNC(=O)N(C)C[C@@H]1Oc2ncc(C3=CCCC3)cc2C(=O)N([C@H](C)CO)C[C@H]1C	6[16.7 µM]	58*	1	0	0
O=C(NC(=S)Nc1ccc(S(=O)(=O)Nc2ccccc2)cc1)C1CC1	0	0	-1	43*	3
Fc1ccccc1/C=N/NC(=S)Nc1ccc(Cl)cc1Cl	28	1	12*	0	-12
O=C(Nc1ccccc1N1CCCC1)C1=COCCO1	.	.	1	0	-5
COc1ccc(-c2[nH]ncc2CN(C)Cc2cccnc2)c(OC)c1	4	.	0	43*	4
COc1ccc(NC(=O)N(C)C[C@H]2Oc3ccc(NC(=O)Nc4ccc(C(F)(F)F)cc4)cc3CC(=O)N([C@@H](C)CO)C[C@@H]2C)cc1	-15[16.7 µM]	0	-1	0	-5
O=C(Nc1ccccc1)Nc1cccc(C(F)(F)F)c1	17	.	1	44*	22
CN1CCN(C(=O)C[C@H]2C=C[C@H](NS(=O)(=O)c3cccc(F)c3)[C@H](CO)O2)CC1	-5[16.7 µM]	0	1	0	5
Cc1cc(C)n(-c2cccc(C(=O)O)c2)n1	1	.	0	44*	0
COC(=O)c1cc2c(n(Cc3ccccc3)c1=O)CCCC2=O	10	0	0	43*	-1
CCS(=O)(=O)Nc1ccc2c(c1)C(=O)N(C)C[C@@H](OC)[C@H](C)CN(C(C)=O)[C@@H](C)CO2	2[16.7 µM]	0	0	0	-2
C[C@H](CO)N1C[C@H](C)[C@H](CN(C)S(=O)(=O)c2cccs2)Oc2ccc(NC(=O)NC3CCCCC3)cc2CC1=O	84*[16.7 µM]	0	0	0	-1
COc1ccc(NC(=O)Nc2ccc3c(c2)C(=O)N([C@H](C)CO)C[C@H](C)[C@H](CN(C)C(=O)Nc2c(C)noc2C)OCCCC[C@H](C)O3)cc1	7[16.7 µM]	0	0	0	6
CC(C)C[C@H](NC(=O)Nc1cccc(Br)c1)C(=O)O	-1	.	-1	44*	5
